Only some compounds are listed: those with a hit (about 2.6% of all), similar ones and a draw of the others.
Hsp70 activator: switches on Hsp70 transcription; HeLa Hsp70 promoter luciferase reporter, luminescence; scaled: vehicle 0, proteasome-inhibitor control 100%; activation, % at 10 µM; 200,000 tested, 0.04% active;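 active = activation above the mean across all tested compounds plus 3 SD, cutoff set per campaign, cut at about 5.5% in these data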;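 note: 100% = MG132 at 30 µM as the positive control and 0% = DMSO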
MDM2 E3 inh: inhibitors of human Mdm2 E3 ubiquitin ligase. signal enhancement, % at 5 µM. cell-based MDM2 ubiquitination luciferase reporter, 2 h; 0 = plate control, 100 = twice control, blank-subtracted. 210,000 tested, 0.11% active. AID 1230;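 active = signal enhancement of 30% or more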;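 note: luminescence tracks abundance of the self-degrading MDM2-luciferase fusion protein; higher signal means inhibition of MDM2 E3 ligase activity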
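Assay system: stable mammalian line carrying autodegrading MDM2–luciferase fusion reporter; Input: 2000 cells in each well; Compound dosing: single-point 5 µM; Schedule: 2 h compound exposure at 37 °C; Signal: SteadyLite luciferase luminescence after 15 min room-temperature reagent incubation; Evaluation: % luminescence enhancement versus blank-corrected plate control mean; Benchmarks: plate controls and plate blanks.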
HSF1 activator: increases HSF-1 driven luciferase reporter signal | NIH3T3-HGL HSF-1 luciferase reporter, MG132, 8 h; 100% = twice DMSO control signal | activation, % at 9 µM | 300,000 tested, 1.7% active | AID 504408;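 active = mean replicate activation of at least 50% with a set share of replicates each reaching 50%; inconclusive = only one of those two conditions met; inactive = mean below 50% and too few replicates reaching it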;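 note: 0% = median of the neutral control wells and 100% = twice that signal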
HSF1 inh: HSF1 inhibition | AID 2098 | 300,000 tested, 0.77% active | NIH3T3-HGL HSE-luciferase, MG132-induced, luminescence 8 h; active compounds read low | activity change, negative = inhibition, % at 7.5 µM (by protocol);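 active = more than half of replicate wells show activity change below -50%, luminescence cut by over half; inconclusive = some wells, but at most half, below -50%; inactive = no replicate well below -50%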;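 note: luciferase reports HSF-1 transcriptional activity via heat shock element; 0% = median of DMSO wells and -100% = zero luminescence signal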
HSV replic up: increases HSV replication in cells | HSV replication augmentation in cells, fold increase | maximum fold increase | 220,000 tested, 0.005% active | AID 1956; in the data active = maximum fold increase above about 1.5; inconclusive = no clear call, values can overlap the other calls; tested in PC3 cells
Rad51 HR inh: Rad51 (human) homologous recombination inhibition; Q06609; hRad51 DNA strand exchange, fluorescence dequenching; inhibition, % at 10 µM; 200,000 tested, 0.085% active;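 active = inhibition above 40% at the single screening dose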;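 note: 0% = DMSO control wells and 100% = blanks with heterologous ssDNA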
Target sequence (Q06609 whole entry, looked up): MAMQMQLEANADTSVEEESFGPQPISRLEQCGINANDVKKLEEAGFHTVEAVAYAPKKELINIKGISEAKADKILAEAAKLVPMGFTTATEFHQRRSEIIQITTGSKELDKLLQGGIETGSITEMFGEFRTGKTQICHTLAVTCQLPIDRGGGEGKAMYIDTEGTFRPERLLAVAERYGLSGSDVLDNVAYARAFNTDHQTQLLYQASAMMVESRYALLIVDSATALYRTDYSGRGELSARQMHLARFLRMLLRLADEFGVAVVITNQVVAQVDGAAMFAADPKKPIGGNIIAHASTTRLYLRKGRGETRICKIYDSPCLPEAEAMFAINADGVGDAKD
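Test system: preformed human Rad51 ssDNA filaments; also added: Donor/quencher-labelled 47-bp dsDNA substrate; doses: 10 µM final, single point; times: 37 °C 15-min filament assembly, 30-min compound preincubation, 15-min exchange; detection: FRET fluorescence dequenching, excitation 485 nm, emission 520 nm; read-out basis: Fluorescence-based percent inhibition, control- and blank-normalised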
* marks the source's active call; other numbers are inactive results; i = inactive; u = inconclusive; x = no result shown.

SMILES	Hsp70 activator	MDM2 E3 inh	HSF1 activator	HSF1 inh	HSV replic up	Rad51 HR inh
CCn1c(=O)n(CC(=O)Nc2cc(OC)c(OC)c(OC)c2)c(=O)c2ccccc21	0	37*	10	-4	i	-1
COCCn1c(C)cc(C(=O)COC(=O)c2ccc(Cl)c(S(N)(=O)=O)c2)c1C	x	x	-62	-61*	x	x
O=C(CNC(=O)c1ccco1)N=Nc1c(O)[nH]c2ccc(Br)cc12	x	x	10	-4	x	x
CC(C)c1nnc(NC(=O)CCS(=O)(=O)c2nc(-c3cccs3)cc(C(F)(F)F)n2)s1	0	-10	195*	149	i	3
CCN(c1ccccc1)S(=O)(=O)c1cc(NC(=O)Nc2ccccc2C#N)ccc1Cl	0	-8	59*	17	i	5
Cc1ccc(NC(=O)c2ccc(Cn3cc(Br)cn3)o2)cc1	0	3	226*	160	i	-3
COC(=O)c1sccc1NC(=O)Nc1cccc(OC)c1	x	x	6	6	x	x
CCC(C)N(C(=O)CSc1nnc(NC(C)C)s1)C1CCS(=O)(=O)C1 (configuration not stated)	x	x	-13	-5	x	x
CCOc1ccccc1C(=O)Nc1nccs1	0	-13	5	-8	i	134*
C#CCOCCOCCOCCNc1nc(N2CCN(C(=O)CCCCCCCCCCNC(=O)[C@H](CO)n3cc(CCCSC)nn3)CC2)nc(N2CCN(C(=O)CCCCCCCCCCNC(=O)[C@H](CCCCN)n3cc(C[C@@H](C)CC)nn3)CC2)n1	x	x	-85	-85*	x	x
O=S(=O)(c1ccc(Cl)c(NC(=S)N/N=C/c2ccc(O)cc2)c1)N1CCOCC1	0	1	56*	13	i	2
CCOc1ccc(-c2cc(C(=O)NCCCN3CCCC3)c3ccccc3n2)cc1	x	x	-50	-35	x	x
Cc1cccc(OCC(=O)Nc2nccs2)c1C	x	x	56*	28	x	x
CCOC(=O)N1CCN(C(=O)COC(=O)c2oc3ccc(OC)cc3c2C)CC1	x	x	16	7	x	x
CN(/N=C/c1cc(Cl)ccc1O)C1=NS(=O)(=O)c2ccccc21	x	x	9	4	x	x
Cc1ccc(/C(N)=N/OC(=O)c2ccc(C)cc2Cl)cc1	0	-54	-70	-63*	i	x
Cc1ccc(O)c(N=Nc2ccc(S(=O)(=O)N3CCCC3)cc2)c1	x	-15	-2	10	i	-8
COc1ccc(-n2cccc2/C=C2/NC(=O)N(c3cccc(Cl)c3)C2=O)cc1	0	-8	-66	-63*	i	-7
COc1ccc2nc(SCc3ccccc3C)nc(C)c2c1	0	-14	55*	24	i	18
COC(=O)c1c(C(=O)OC)c(-c2ccc(OC)cc2)n2c1CS(=O)(=O)C2	x	x	4	-1	x	x
COc1ccc(S(=O)(=O)/N=C2\C=C(Nc3ccc(O)cc3)C(=O)c3ccccc32)cc1	x	x	-95	-94*	x	x
O=C(Oc1ccccc1Cl)c1ccc(-n2cncn2)nc1	0	4	-92	-89*	i	-4
Cc1ccnc(NC(=O)C2CC(=O)N(c3ccc4c(c3)OCCO4)C2)c1 (configuration not stated)	x	x	28	8	x	x
Cc1ccc(OCCn2c(=O)n(C)c3ccccc32)cc1	0	1	59*	28	i	0
COc1nc(N/N=C/c2ccccc2F)nc(N2CCCCC2)n1	0	-4	-1	-4	i	-9
SMILES	Hsp70 activator	MDM2 E3 inh	HSF1 activator	HSF1 inh	HSV replic up	Rad51 HR inh
Cc1ccc([N+](=O)[O-])cc1N=Nc1c(-c2ccc([N+](=O)[O-])cc2)[nH]n(C(N)=S)c1=O	0	-27	56*	19	i	8
CCOc1cccc(-c2c(C(=O)N/N=C/c3ccco3)nnn2-c2nonc2N)c1	x	x	18	-2	x	x
Cc1ccc(O)c(-c2cc(C(=O)Nc3cccnc3)[nH]n2)c1	x	-7	-26	-8	i	11
CC(C)CCN(C(=S)NC(=O)C1CCCCC1)c1c(N)n(Cc2ccccc2)c(=O)[nH]c1=O	0	-17	2	5	i	-3
COc1ccccc1N(C)S(=O)(=O)c1ccc(C(=O)Nc2ccncc2)cc1	x	x	-5	-4	x	x
CC(C)C1Cc2c(C#N)c(N)n(C)c(=S)c2CO1 (configuration not stated)	0	1	-63	-52*	x	x
COc1ccc(NC(=O)c2cc(C)n(Cc3cccs3)c2C)cc1	x	-18	68*	40	i	17
O=C1CCc2cc(S(=O)(=O)Nc3ccccc3)cc3c2N1CCC3	x	x	3	-5	x	x
Cc1nc2ccccc2n1CC(O)COCC1CC=CCC1 (configuration not stated)	0	-24	87*	42	i	-6
Cc1cccnc1NC(=O)c1ccc(Cl)c(S(=O)(=O)N2CCCCC2)c1	x	x	6	-4	x	x
CCOCCCNC(=O)c1ccc(OC2CCN(C(C)=O)CC2)c(OC)c1	x	x	-8	0	x	x
CCSC1=NCCN1C(=O)c1ccc(S(=O)(=O)N(C)C)cc1	0	-3	-2	2	i	41*
C[C@]12C=CC(=O)C=C1CC[C@@H]1[C@@H]2[C@@H](O)C[C@@]2(C)[C@H]1CC[C@]2(O)C(=O)COC(=O)CCC(=O)NCCc1ccc(O)cc1	x	x	-44	-46	x	x
O=C(N/N=C/C=C/c1ccccc1[N+](=O)[O-])c1cccs1	0	-7	-33	-8	i	-10
COc1ccc(Cl)cc1NS(=O)(=O)c1c(C)[nH]c(=O)[nH]c1=O	x	x	-9	2	x	x
CCCN1C=CC(=C2C(=O)c3ccccc3C2=O)C=C1	0	-84	-85	-83*	i	3
O=C(CSC(=S)N1CCOCC1)Nc1nc(-c2ccccc2)c(-c2ccccc2)o1	0	-12	-64	-61*	i	-3
Cn1c2c(c(=O)c3ccccc31)CCCC2	x	x	-3	1	x	x
Cc1ccc(S(=O)(=O)NC2c3cccc4cccc(c34)C2Sc2nncn2C)cc1 (configuration not stated)	0	8	67*	19	i	-8
Clc1ccc(-n2nnnc2SCc2cn3ccccc3n2)cc1	0	8	4	1	i	2
COc1ccc(C2=NN(C(C#N)c3ccc(OC)cc3)C(c3ccccc3)C2)cc1 (configuration not stated)	0	-22	64*	42	i	-2
CC1Cc2ccccc2N1C(=O)COC(=O)c1ccc(S(=O)(=O)N(C)C)cc1 (configuration not stated)	0	5	-82	-78*	i	-5
COc1ccc(OCCOCCN2CCc3ccccc3C2)cc1	0	-26	-7	-3	i	-6
Cc1ccc2c(c1)N(Cc1cccc(C#N)c1)C=NS2(=O)=O	x	x	3	-5	x	x
Cn1c(-c2ccccc2)c(C(=O)CCl)c2ccccc21	0	11	1	-1	i	-1
COc1ccc(C(=O)/C(=C\c2ccco2)N2C=CC=CC2=C(C#N)C#N)cc1	2	-15	u	41	i	1

Screening data as filed in PubChem.
